Measurements from ChEMBL document CHEMBL1137906, “Microwave assisted synthesis of 2-(4-substituted piperazin-1-yl)-1,8-naphthyridine-3-carbonitrile as a new class of serotonin 5-HT3 receptor antagonists” (Bioorg Med Chem Lett, 2004).

assay: Antagonism of 2-methyl-5-HT effect on 5-hydroxytryptamine 3 receptor in isolated guinea pig ileum; format: functional, tissue-based; settings: Cavia porcellus, read-out: pA2 (converted)
In short: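 Longitudinal muscle-myenteric plexus strip from guinea pig ileum, prepared by a literature method. Equilibrated 30 min at 500 mg resting tension in Tyrode solution, ca. 37°C, constant aeration. Agonist 2-methyl-5-HT added noncumulatively at 15 min intervals; antagonism of its contractile response measured. Values are means of three separate experiments.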

First: N#Cc1cc2cccnc2nc1N1CCN(c2ccc([N+](=O)[O-])cc2)CC1
Second: COc1ccc(N2CCN(c3nc4ncccc4cc3C#N)CC2)cc1
The Kb of the first is 13-fold higher: 158000 nM for the first, 12600 nM for the second.

First: N#Cc1cc2cccnc2nc1N1CCN(Cc2ccccc2)CC1
Second: N#Cc1cc2cccnc2nc1N1CCN(c2ccccc2)CC1
The Kb of the first is 4-fold higher: 7940 nM for the first, 2000 nM for the second.

Going from `COc1cccc(N2CCN(c3nc4ncccc4cc3C#N)CC2)c1` to `COc1ccccc1N1CCN(c2nc3ncccc3cc2C#N)CC1`, the Kb rises from 1000 nM to 3980 nM (4-fold).

Going from `N#Cc1cc2cccnc2nc1N1CCNCC1` to `CN1CCN(c2nc3ncccc3cc2C#N)CC1`, the Kb falls from 316 nM to 39.8 nM (7.9-fold).

Compared with `N#Cc1cc2cccnc2nc1N1CCN(c2ccccn2)CC1`, `CCN1CCN(c2nc3ncccc3cc2C#N)CC1` is 1600-fold lower in Kb: 126000 nM for the first, 79.4 nM for the second.

Compared with `Cc1nccn1CC1CCc2c(c3ccccc3n2C)C1=O` (configuration not stated) [ONDANSETRON], `C=CCN1CCN(c2nc3ncccc3cc2C#N)CC1` is 20-fold lower in Kb: 126 nM for the first, 6.31 nM for the second.
